{"source": "paper PMC3901018", "about": "(Chemical communications (Cambridge, England), 2014)", "key": {"[1]": {"test_system": "F21T (human telomeric 21-mer) G4", "test": "FRET G4 stabilisation", "type": "binding", "conditions": "ΔTm at 1 µM; triplicate, Esd ± 0.5 °C", "how_it_was_run": "(§1)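 96-well FRET melting assay using dual-labelled oligonucleotides: human telomeric 21-mer F21T and c-KIT2 G4s, plus T-loop duplex DNA. Test compound at 1 µM. Tm shift obtained by curve fitting to the melting data, from triplicate measurements, Esd ± 0.5 °C. n/a marks unsuccessful curve fitting.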"}, "c-KIT2 G4": {"test_system": "c-KIT2 G4", "test": "FRET G4 stabilisation", "type": "binding", "conditions": "ΔTm at 1 µM; triplicate, Esd ± 0.5 °C", "how_it_was_run": "as §1"}, "HSP90A promoter G4": {"test_system": "HSP90A promoter G4", "test": "FRET G4 stabilisation", "type": "binding", "conditions": "ΔTm at 1 µM; triplicate, Esd ± 0.5 °C"}, "HSP90B promoter G4": {"test_system": "HSP90B promoter G4", "test": "FRET G4 stabilisation", "type": "binding", "conditions": "ΔTm at 1 µM; triplicate, Esd ± 0.5 °C"}, "[2]": {"test_system": "AR (androgen receptor promoter) G4", "test": "FRET G4 stabilisation", "type": "binding", "conditions": "ΔTm at 1 µM; triplicate, Esd ± 0.5 °C"}, "[3]": {"test_system": "duplex DNA sequence (T-loop)", "test": "FRET melting assay, duplex DNA control", "type": "binding", "conditions": "ΔTm at 1 µM, Esd ± 0.5 °C", "how_it_was_run": "as §1"}, "[4]": {"test_system": "F21T G4 versus calf thymus duplex DNA", "test": "Calf thymus DNA", "type": "binding, human", "conditions": "1 µM compound, calf thymus DNA competitor", "how_it_was_run": "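Competition version of the FRET melting assay. Dual-labelled F21T G4 is challenged with unlabelled calf thymus duplex DNA added at high duplex:G4 ratios. Test compound at 1 µM. Read-out is % retention of the F21T Tm shift.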"}, "A549 (lung cancer)": {"test_system": "A549 (lung cancer)", "test": "96 hr SRB assay, A549", "type": "cell-based", "conditions": "Homo sapiens, A549, 96 h, read-out: IC50, A549"}, "MCF7 (breast cancer)": {"test_system": "MCF7 (breast cancer)", "test": "96 hr SRB assay, MCF7", "type": "cell-based", "conditions": "Homo sapiens, MCF7, 96 h, read-out: IC50, MCF7"}, "[5]": {"test_system": "ALT (transformed WI38 lung fibroblast cells)", "test": "96 hr SRB assay, ALT", "type": "cell-based", "conditions": "Homo sapiens, WI-38, 96 h, read-out: IC50, ALT"}, "[6]": {"test_system": "Mia-PaCa2 (pancreatic cancer)", "test": "96 hr SRB assay, Mia-PaCa2", "type": "cell-based", "conditions": "Homo sapiens, MIA PaCa-2, 96 h, read-out: IC50, Mia-PaCa2"}, "[7]": {"test_system": "Panc1 (pancreatic cancer)", "test": "96 hr SRB assay, Panc1", "type": "cell-based", "conditions": "Homo sapiens, PANC-1, 96 h, read-out: IC50, Panc1"}, "RCC4 (renal cancer)": {"test_system": "RCC4 (renal cancer)", "test": "96 hr SRB assay, RCC4", "type": "cell-based", "conditions": "Homo sapiens, RCC4, 96 h, read-out: IC50, RCC4"}, "786-O (renal cancer)": {"test_system": "786-O (renal cancer)", "test": "96 hr SRB assay, 786-O", "type": "cell-based", "conditions": "Homo sapiens, 786-0, 96 h, read-out: IC50, 786-O"}, "[8]": {"test_system": "WI38 (non-transformed lung fibroblast cells)", "test": "96 hr SRB assay, WI38", "type": "cell-based", "conditions": "Homo sapiens, WI-38, 96 h, read-out: IC50, WI38"}}, "data": [{"smiles": "CN1CCN(CCCNc2cc3c4c(c(NCCCN5CCN(C)CC5)cc5c4c2C(=O)N(CCCN2CCOCC2)C5=O)C(=O)N(CCCN2CCOCC2)C3=O)CC1", "note": "[Compound 8, 4,9-bis((3-(4-methyl-piperazin-1-yl)propyl)amino)-2,7-bis(3-morpholinopropyl) benzo-[lmn] [3,8] phenanthroline-1,3,6,8(2H,7H)-tetraone]", "values": [{"measurement": "FRET G4 stabilization ΔTm, F21T", "setting": "[1]", "value": 26.6, "unit": "°C"}, {"measurement": "FRET G4 stabilization ΔTm, c-KIT2", "setting": "c-KIT2 G4", "value": 22.0, "unit": "°C"}, {"measurement": "FRET G4 stabilization ΔTm, HSP-90A", "setting": "HSP90A promoter G4", "value": 33.1, "unit": "°C"}, {"measurement": "FRET G4 stabilization ΔTm, HSP-90B", "setting": "HSP90B promoter G4", "value": 28.6, "unit": "°C"}, {"measurement": "FRET G4 stabilization ΔTm, AR", "setting": "[2]", "value": 15.9, "unit": "°C"}, {"measurement": "FRET ΔTm, T-loop duplex", "setting": "[3]", "value": 4.9, "unit": "°C"}, {"measurement": "% retention of the F21T ΔTm, G4:CT 1:1", "setting": "[4]; G4:CT 1:1", "value": 100, "unit": "%"}, {"measurement": "% retention of the F21T ΔTm, G4:CT 1:10", "setting": "[4]; G4:CT 1:10", "value": 100, "unit": "%"}, {"measurement": "% retention of the F21T ΔTm, G4:CT 1:300", "setting": "[4]; G4:CT 1:300", "value": 27.2, "unit": "%"}, {"measurement": "IC50", "setting": "A549 (lung cancer)", "value": 19, "unit": "nM"}, {"measurement": "IC50", "setting": "MCF7 (breast cancer)", "value": 70, "unit": "nM"}, {"measurement": "IC50", "setting": "[5]", "value": 63, "unit": "nM"}, {"measurement": "IC50", "setting": "[6]", "value": 11, "unit": "nM"}, {"measurement": "IC50", "setting": "[7]", "value": 3, "unit": "nM"}, {"measurement": "IC50", "setting": "RCC4 (renal cancer)", "value": 560, "unit": "nM"}, {"measurement": "IC50", "setting": "786-O (renal cancer)", "value": 320, "unit": "nM"}, {"measurement": "IC50", "setting": "[8]", "value": 230, "unit": "nM"}]}]}
